Values joined by “and” are separate entries in the source; they are usually repeats but may differ in a detail not shown here. Equal entries are not always repeated.
System: HEK-293T
Assay: Multiplex assay against HEK293T
Format: toxicity, cell-based
Conditions: human, number of replicates 2
Outline: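 At seeding, live cells were stained with Hoechst33342, BioTracker Green Microtubule Cytoskeleton Dye, MitoTracker Red and Annexin V Alexa Fluor 680. After compound addition they were imaged on a CQ1 microscope at 37°C and 5% CO2, and CellPathfinder machine-learning gating sorted them into Hoechst high-intensity objects or normal cells, with normal cells further split into healthy, pyknosed or fragmented nuclei and pyknosed cells into mitotic or apoptotic. Tubulin, mitochondrial-mass and membrane-permeability phenotypes are given as per cents of cells with healthy nuclei.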

[1] = 12 h, 1 µM, compound concentration 1 uM
[2] = 12 h, 10 µM, compound concentration 10 uM
[3] = 24 h, 1 µM, compound concentration 1 uM
[4] = 24 h, 10 µM, compound concentration 10 uM
[5] = 48 h, 1 µM, compound concentration 1 uM
[6] = 48 h, 10 µM, compound concentration 10 uM

## O=C1NC(=NCc2cccs2)SC1=Cc1ccc2ncccc2c1
[1]
  Population Apoptotic (%): 54% and 38%
  Population Fragmented Nuclei (%): 6% and 4%
  Population Healthy Nuclei (%): 78% and 85%
  Population Hoechst High Intensity Objects (%): 8% and 7%
  Population Membrane Permeable-Phenotype (%): 4% and 2%
  Population Mitochondria Different-Phenotype (%): 15% and 9%
  Population Mitotic Cells (%): 45% and 61%
  Population Normal (%): 91% and 92%
  Population Pyknosed Nuclei (%): 15% and 10%
  Population Tubulin-Different-Phenotype (%): 46% and 45%
  Total Cell Count: 632 and 733
[2]
  Population Apoptotic (%): 54% and 69%
  Population Fragmented Nuclei (%): 1% and 2%
  Population Healthy Nuclei (%): 90% and 92%
  Population Hoechst High Intensity Objects (%): 3% and 6%
  Population Membrane Permeable-Phenotype (%): 4%
  Population Mitochondria Different-Phenotype (%): 21% and 19%
  Population Mitotic Cells (%): 45% and 30%
  Population Normal (%): 96% and 93%
  Population Pyknosed Nuclei (%): 7% and 5%
  Population Tubulin-Different-Phenotype (%): 78% and 72%
  Total Cell Count: 644 and 684
[3]
  Population Apoptotic (%): 40% and 31%
  Population Fragmented Nuclei (%): 6% and 4%
  Population Healthy Nuclei (%): 84% and 89%
  Population Hoechst High Intensity Objects (%): 8%
  Population Membrane Permeable-Phenotype (%): 3% and 2%
  Population Mitochondria Different-Phenotype (%): 3% and 5%
  Population Mitotic Cells (%): 59% and 68%
  Population Normal (%): 91%
  Population Pyknosed Nuclei (%): 9% and 6%
  Population Tubulin-Different-Phenotype (%): 19% and 30%
  Total Cell Count: 1066 and 1062
[4]
  Population Apoptotic (%): 63% and 77%
  Population Fragmented Nuclei (%): 2%
  Population Healthy Nuclei (%): 91% and 93%
  Population Hoechst High Intensity Objects (%): 6% and 5%
  Population Membrane Permeable-Phenotype (%): 2% and 1%
  Population Mitochondria Different-Phenotype (%): 9% and 12%
  Population Mitotic Cells (%): 36% and 22%
  Population Normal (%): 93% and 94%
  Population Pyknosed Nuclei (%): 5% and 4%
  Population Tubulin-Different-Phenotype (%): 57% and 55%
  Total Cell Count: 699 and 690
[5]
  Population Apoptotic (%): 14% and 11%
  Population Fragmented Nuclei (%): 16% and 10%
  Population Healthy Nuclei (%): 80% and 86%
  Population Hoechst High Intensity Objects (%): 9% and 10%
  Population Membrane Permeable-Phenotype (%): 5%
  Population Mitochondria Different-Phenotype (%): 0% and 1%
  Population Mitotic Cells (%): 85% and 88%
  Population Normal (%): 90% and 89%
  Population Pyknosed Nuclei (%): 3%
  Population Tubulin-Different-Phenotype (%): 9% and 14%
  Total Cell Count: 2821 and 2321
[6]
  Population Apoptotic (%): 45% and 59%
  Population Fragmented Nuclei (%): 8% and 7%
  Population Healthy Nuclei (%): 87% and 89%
  Population Hoechst High Intensity Objects (%): 8% and 7%
  Population Membrane Permeable-Phenotype (%): 2% and 0%
  Population Mitochondria Different-Phenotype (%): 3% and 5%
  Population Mitotic Cells (%): 54% and 40%
  Population Normal (%): 91% and 92%
  Population Pyknosed Nuclei (%): 3%
  Population Tubulin-Different-Phenotype (%): 21% and 26%
  Total Cell Count: 740 and 737

## O=C1Nc2ccc(C(=O)c3ccco3)cc2C1=Cc1cc(Cl)c(O)c(Cl)c1 [GW406108X]
[1]
  Population Apoptotic (%): 52% and 54%
  Population Fragmented Nuclei (%): 4% and 3%
  Population Healthy Nuclei (%): 83% and 81%
  Population Hoechst High Intensity Objects (%): 9%
  Population Membrane Permeable-Phenotype (%): 2% and 1%
  Population Mitochondria Different-Phenotype (%): 18% and 17%
  Population Mitotic Cells (%): 47% and 45%
  Population Normal (%): 90%
  Population Pyknosed Nuclei (%): 11% and 14%
  Population Tubulin-Different-Phenotype (%): 49% and 42%
  Total Cell Count: 695 and 619
[2]
  Population Apoptotic (%): 53% and 61%
  Population Fragmented Nuclei (%): 4% and 3%
  Population Healthy Nuclei (%): 82% and 85%
  Population Hoechst High Intensity Objects (%): 7% and 9%
  Population Membrane Permeable-Phenotype (%): 2% and 1%
  Population Mitochondria Different-Phenotype (%): 19%
  Population Mitotic Cells (%): 46% and 38%
  Population Normal (%): 92% and 90%
  Population Pyknosed Nuclei (%): 13% and 10%
  Population Tubulin-Different-Phenotype (%): 67%
  Total Cell Count: 686 and 661
[3]
  Population Apoptotic (%): 55% and 53%
  Population Fragmented Nuclei (%): 7%
  Population Healthy Nuclei (%): 85% and 82%
  Population Hoechst High Intensity Objects (%): 9%
  Population Membrane Permeable-Phenotype (%): 2% and 1%
  Population Mitochondria Different-Phenotype (%): 4% and 5%
  Population Mitotic Cells (%): 44% and 46%
  Population Normal (%): 90%
  Population Pyknosed Nuclei (%): 7% and 9%
  Population Tubulin-Different-Phenotype (%): 26% and 25%
  Total Cell Count: 1089 and 967
[4]
  Population Apoptotic (%): 46% and 59%
  Population Fragmented Nuclei (%): 7% and 6%
  Population Healthy Nuclei (%): 85% and 81%
  Population Hoechst High Intensity Objects (%): 11% and 13%
  Population Membrane Permeable-Phenotype (%): 3% and 2%
  Population Mitochondria Different-Phenotype (%): 10% and 15%
  Population Mitotic Cells (%): 53% and 40%
  Population Normal (%): 88% and 86%
  Population Pyknosed Nuclei (%): 7% and 11%
  Population Tubulin-Different-Phenotype (%): 53%
  Total Cell Count: 904 and 698
[5]
  Population Apoptotic (%): 9% and 25%
  Population Fragmented Nuclei (%): 15% and 13%
  Population Healthy Nuclei (%): 81% and 82%
  Population Hoechst High Intensity Objects (%): 10% and 11%
  Population Membrane Permeable-Phenotype (%): 5% and 2%
  Population Mitochondria Different-Phenotype (%): 0%
  Population Mitotic Cells (%): 90% and 74%
  Population Normal (%): 89% and 88%
  Population Pyknosed Nuclei (%): 2% and 3%
  Population Tubulin-Different-Phenotype (%): 13% and 12%
  Total Cell Count: 2778 and 2175
[6]
  Population Apoptotic (%): 34% and 50%
  Population Fragmented Nuclei (%): 18% and 14%
  Population Healthy Nuclei (%): 78% and 80%
  Population Hoechst High Intensity Objects (%): 15% and 20%
  Population Membrane Permeable-Phenotype (%): 4% and 1%
  Population Mitochondria Different-Phenotype (%): 1% and 3%
  Population Mitotic Cells (%): 65% and 50%
  Population Normal (%): 84% and 79%
  Population Pyknosed Nuclei (%): 3% and 5%
  Population Tubulin-Different-Phenotype (%): 22% and 30%
  Total Cell Count: 1684 and 1056

Source: ChEMBL document CHEMBL5303300, “EUbOPEN Chemogenomics Library - Multiplex” (2023)
